# The source made the active and inactive calls. The calls are words filed in the database; no cut-off is given here.
# How the values were obtained:
# [1] = Inhibition of Escherichia coli UPPP expressed in Escherichia coli C41(DE3) using FPP as substrate preincubated for 15 mins followed by substrate addition measured after 20 mins by malachite green assay
# Outline: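 Purified E. coli UPPP (0.125 μM) preincubated 15 min at room temperature with inhibitor (300 to 0.8 μM) in 50 mM HEPES, 150 mM NaCl, 10 mM MgCl2, 0.02% DDM, pH 7.5. Then 35 μM FPP added, 20 min at 37 °C. Released phosphate measured by malachite green at 620 nm after 30 min. IC50 from dose-response curves. Bacitracin used as control.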
# Enterococcus faecium [2] = assay: Potentiation of gentamicin-induced antibacterial activity against Enterococcus faecium ATCC 700221 assessed as gentamicin MIC preincubated for 30 mins followed by gentamicin addition measured after 18 to 21 hrs; type: functional
# Outline: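 Enterococcal suspensions at 5×10^5 CFU/mL preincubated with compound at ½ × MIC for 30 min at room temperature.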
# Enterococcus faecalis [3] = assay: Synergistic antimicrobial activity against Enterococcus faecalis ATCC 51299 after 20 hrs in presence of doxycycline by checkerboard assay; type: functional
# Outline: (§1)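 Checkerboard in TSB with a starting inoculum of 1×10^5 CFU/mL. Compound and antibiotic diluted from 2× or 4× MIC along perpendicular axes. Incubated 20 h at 37 °C. ΣFIC calculated: ≤0.5 synergy, >0.5 to <2 additive, 2–4 indifference, >4 antagonism.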
# Enterococcus faecalis [4] = assay: Synergistic antimicrobial activity against Enterococcus faecalis ATCC 51299 after 20 hrs in presence of linezolid by checkerboard assay; type: functional; outline: as §1
# Bacillus subtilis [5] = assay: Antibacterial activity against Bacillus subtilis assessed as bending of cells at 5 times MIC after 2 hrs in presence of methylsulfonyl methane by phase contrast microscopic analysis; type: functional
# Outline: (§2)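 B. subtilis grown in LB at 37 °C to OD600 ~0.2, then treated at 5 × MIC with MSM for osmotic stabilisation. At 2 h, stained with FM 4-64 (1 μg/mL), DAPI (1 μg/mL) and SYTOX Green (1 μg/mL). Imaged by deconvolution fluorescence and phase contrast microscopy.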
# Bacillus subtilis [6] = assay: Antibacterial activity against Bacillus subtilis assessed as cell lysis at 5 times MIC after 30 mins by sytox green staining-based deconvolution microscopic analysis; type: functional
# Outline: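 B. subtilis grown in LB at 37 °C to OD600 ~0.2 and treated, with or without MSM for osmotic stabilization, for 30 min or 2 h. Stained with FM 4-64 (1 μg/mL), DAPI (1 μg/mL) and SYTOX Green (1 μg/mL) to score permeability. Examined by deconvolution and phase-contrast microscopy.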
# Enterococcus faecium [7] = assay: Bactericidal activity against vancomycin-resistant Enterococcus faecium ATCC 700221 assessed as bacterial regrowth at 4 times MIC after 22 hrs by time-kill assay; type: functional
# Outline: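 Late-log cells diluted to ~5 × 10^6 CFU/mL and exposed in triplicate to 4 × MIC, in TSB (E. faecalis HM-201) or BHI (E. faecium ATCC 700221) at 37 °C. Sampled at 0, 2, 4, 6, 8, 10, 12 and 24 h, diluted serially in PBS and plated on TSA or BHI agar. CFU/mL counted after 18–22 h. DMSO served as negative control.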
# Klebsiella pneumoniae = assay: Antibacterial activity against Klebsiella pneumoniae BAA-1706 after 18 to 22 hrs in presence of 1/4 times MIC colistin by broth microdilution method; type: functional
# Outline: (§3)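 Broth microdilution per CLSI guidelines. Gram-negatives grown in TSB. Each strain tested alone and again with colistin at ¼ × MIC to permeabilize the outer membrane. Plates incubated at 37 °C for 18–22 h. MIC read as the lowest concentration showing no visible growth.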
# Staphylococcus aureus = assay: Antibacterial against Methicillin-Resistant Staphylococcus aureus after 18 to 20 hrs by broth microdilution method; type: functional
# [8] = Induction of proton motive force collapse in Escherichia coli inverted membrane vesicle in presence of ATP-driven PMF generation system by ACMA-based fluorescence assay; type: functional, cell membranes
# Outline: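 E. coli inverted membrane vesicles (0.1 mg/mL membrane protein) with 2 μM ACMA and 0.5 mM ATP or succinate, in 10 mM HEPES-KOH, 5 mM MgSO4, 100 mM KCl, pH 7.5. Proton gradient followed by ACMA fluorescence (ex 410/em 480 nm). EC50 taken from dose-response curves. CCCP used as reference uncoupler.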
# HRT-18 cell line = assay: Cytotoxicity against human HRT18 cells assessed as reduction in cell viability at 20 ug/ml after 24 hrs by MTS assay; type: cell-based; conditions: hrt-18, 24 h
# Outline: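 HRT-18 cells maintained in RPMI-1640 with 10% fetal horse serum at 37 °C, 5% CO2. Exposed to 5, 10, 20 or 40 μg/mL for 2 or 24 h, then MTS added and absorbance read at 490 nm. Viability expressed relative to untreated cells, n ≥ 3, one-way ANOVA with Dunnett's test.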
# Escherichia coli [9] = assay: Antibacterial activity against tolC deficient Escherichia coli assessed as formation of spheroplasts at 25 ug/ml after 2 hrs in presence of sucrose by FM4-64/DAPI/SYTOX green staining-based deconvolution microscopic analysis; type: functional
# Enterococcus faecalis [10] = assay: Synergistic antimicrobial activity against Enterococcus faecalis ATCC 49532 after 20 hrs in presence of ciprofloxacin by checkerboard assay; type: functional; outline: as §1
# Enterococcus faecium [11] = assay: Potentiation of vancomycin-induced antibacterial activity against Enterococcus faecium HM-968 assessed as fold reduction in vancomycin MIC preincubated for 30 mins followed by vancomycin addition measured after 18 to 21 hrs; type: functional
# Outline: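 VRE suspensions at 5×10^5 CFU/mL preincubated with compound at ½ × MIC for 30 min at room temperature. […] Fold reduction calculated as vancomycin MIC alone over MIC in combination.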
# [12] = biological target: T1, Farnesyl pyrophosphate synthase (Homo sapiens, UniProt P14324); assay: Inhibition of human FPPS
# T1 sequence (P14324 whole entry): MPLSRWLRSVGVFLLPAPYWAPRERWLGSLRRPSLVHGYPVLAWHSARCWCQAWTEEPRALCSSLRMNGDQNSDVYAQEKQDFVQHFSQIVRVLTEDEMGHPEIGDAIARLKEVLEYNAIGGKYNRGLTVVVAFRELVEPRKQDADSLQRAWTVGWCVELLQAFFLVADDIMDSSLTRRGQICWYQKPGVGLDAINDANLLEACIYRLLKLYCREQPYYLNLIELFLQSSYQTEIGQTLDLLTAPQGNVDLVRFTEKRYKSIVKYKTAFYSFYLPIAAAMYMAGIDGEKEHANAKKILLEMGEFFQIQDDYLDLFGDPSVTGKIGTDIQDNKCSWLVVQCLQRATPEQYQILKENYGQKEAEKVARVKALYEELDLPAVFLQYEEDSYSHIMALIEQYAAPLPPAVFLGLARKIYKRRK
# Enterococcus faecalis [13] = assay: Synergistic antimicrobial activity against Enterococcus faecalis ATCC 51299 after 20 hrs in presence of ampicillin by checkerboard assay; type: functional; outline: as §1
# Bacillus subtilis [14] = assay: Antibacterial activity against Bacillus subtilis assessed as misshapen cells at 5 times MIC after 2 hrs in presence of methylsulfonyl methane by phase contrast microscopic analysis; type: functional; outline: as §2
# Escherichia coli [15] = assay: Antibacterial activity against Escherichia coli 1411 after 18 to 22 hrs in absence of colistin by broth microdilution method; type: functional; outline: as §3
structure (smiles),measurement,setting,value
CCCCc1ccc(-c2nc(C)c(/C(C)=N/NC(=N)N)s2)cc1,IC50,[1],6 µM
same,Activity,Enterococcus faecium [2],inactive
same,fractional inhibitory concentration index (FICI),Enterococcus faecalis [3],2
same,fractional inhibitory concentration index (FICI),Enterococcus faecalis [4],2
same,Activity,Bacillus subtilis [5],Active
same,Activity,Bacillus subtilis [6],95%
same,Activity,Enterococcus faecium [7],Active
same,MIC,Klebsiella pneumoniae,1 µg/mL
same,MIC,Staphylococcus aureus,1.3 to 5.6 µg/mL
same,EC50,[8],12 µM
same,Activity,HRT-18 cell line,Non-Toxic
same,Activity,Escherichia coli [9],Active
same,fractional inhibitory concentration index (FICI),Enterococcus faecalis [10],0.63 - 1
same,Activity,Enterococcus faecium [11],inactive
same,inhibition (INH),[12],Not Active
same,fractional inhibitory concentration index (FICI),Enterococcus faecalis [13],3
same,Activity,Bacillus subtilis [14],Active
same,MIC,Escherichia coli [15],64 µg/mL

# — ChEMBL document CHEMBL4028805, “Phenylthiazole Antibacterial Agents Targeting Cell Wall Synthesis Exhibit Potent Activity in Vitro and in Vivo against Vancomycin-Resistant Enterococci” (J Med Chem, 2017)
